Screens as filed in PubChem.
KCNQ1 block: human KCNQ1 channel inhibition; P51787; AID 2642; B-score at 10 µM; CHO-K1 KCNQ1, FluxOR thallium flux fluorescence; stronger effect = higher value; 1.3% of 310,000 active;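 active = compounds whose thallium flux B-score, printed positive for inhibition, exceeds three library SD while starting fluorescence stays within three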;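 note: channel opened by potassium depolarization with thallium stimulus after 20 min compound exposure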
KCNQ1 act: human KCNQ1 channel potentiation or activation; CHO-K1 KCNQ1, thallium flux FluxOR fluorescence; stronger effect = higher value; B-score at 10 µM; 0.35% of 310,000 active; AID 2648;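 active = fluorescence ratio B-score, a plate-corrected score, at least three library SD, with initial intensity B-score within 5 SD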
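System: Stable KCNQ1 CHO-K1 line | Incubation: 90 min dye loading and 20 min compound exposure, both at room temperature | Measure: Ratio B score | Medium: Assay buffer for compound exposure, DMSO matched across wells | Compound dosing: Single-concentration screen | Probe or stimulus: K+/Tl+ depolarizing stimulus | Measured by: Kinetic FluxOR fluorescence, 10 s baseline plus 110 s post-stimulus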
KCNK9 block: blocks the human KCNK9 two-pore domain potassium channel; Q9NPC2; 1.2% of 310,000 active; B-score at 10 µM; HEK293 KCNK9, FluxOR thallium flux fluorescence; stronger effect = lower value;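 active = ratio B-score over 3 SD below the library mean, with starting fluorescence within 5 SD of its mean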;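 note: negative B-score means less thallium flux so channel inhibition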
KCNK3 inh: human KCNK3 channel inhibition, primary screen; O14649; B-score at 10 µM; 0.84% of 340,000 active; AID 602410; CHO-KCNK3 thallium flux, FluxOR fluorescence; stronger effect = lower value;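 active = B-score under library mean minus 4 SD, starting fluorescence ratio at most library mean plus 5 SD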;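 note: more negative B-score means stronger inhibition of thallium flux through KCNK3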
hERG protect: hERG (human) protection from proarrhythmic block; CHO-hERG, FluxOR thallium flux, dofetilide IC70 present; activation (rescue from dofetilide block), less the hit threshold, % at 10 µM; Q12809; 0.51% of 310,000 active;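 active = activation above the mean of controls blocked by dofetilide plus 5 SD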;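 note: thallium influx through hERG after potassium depolarization seen as dye fluorescence rise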
Target sequence (Q12809 whole entry, looked up): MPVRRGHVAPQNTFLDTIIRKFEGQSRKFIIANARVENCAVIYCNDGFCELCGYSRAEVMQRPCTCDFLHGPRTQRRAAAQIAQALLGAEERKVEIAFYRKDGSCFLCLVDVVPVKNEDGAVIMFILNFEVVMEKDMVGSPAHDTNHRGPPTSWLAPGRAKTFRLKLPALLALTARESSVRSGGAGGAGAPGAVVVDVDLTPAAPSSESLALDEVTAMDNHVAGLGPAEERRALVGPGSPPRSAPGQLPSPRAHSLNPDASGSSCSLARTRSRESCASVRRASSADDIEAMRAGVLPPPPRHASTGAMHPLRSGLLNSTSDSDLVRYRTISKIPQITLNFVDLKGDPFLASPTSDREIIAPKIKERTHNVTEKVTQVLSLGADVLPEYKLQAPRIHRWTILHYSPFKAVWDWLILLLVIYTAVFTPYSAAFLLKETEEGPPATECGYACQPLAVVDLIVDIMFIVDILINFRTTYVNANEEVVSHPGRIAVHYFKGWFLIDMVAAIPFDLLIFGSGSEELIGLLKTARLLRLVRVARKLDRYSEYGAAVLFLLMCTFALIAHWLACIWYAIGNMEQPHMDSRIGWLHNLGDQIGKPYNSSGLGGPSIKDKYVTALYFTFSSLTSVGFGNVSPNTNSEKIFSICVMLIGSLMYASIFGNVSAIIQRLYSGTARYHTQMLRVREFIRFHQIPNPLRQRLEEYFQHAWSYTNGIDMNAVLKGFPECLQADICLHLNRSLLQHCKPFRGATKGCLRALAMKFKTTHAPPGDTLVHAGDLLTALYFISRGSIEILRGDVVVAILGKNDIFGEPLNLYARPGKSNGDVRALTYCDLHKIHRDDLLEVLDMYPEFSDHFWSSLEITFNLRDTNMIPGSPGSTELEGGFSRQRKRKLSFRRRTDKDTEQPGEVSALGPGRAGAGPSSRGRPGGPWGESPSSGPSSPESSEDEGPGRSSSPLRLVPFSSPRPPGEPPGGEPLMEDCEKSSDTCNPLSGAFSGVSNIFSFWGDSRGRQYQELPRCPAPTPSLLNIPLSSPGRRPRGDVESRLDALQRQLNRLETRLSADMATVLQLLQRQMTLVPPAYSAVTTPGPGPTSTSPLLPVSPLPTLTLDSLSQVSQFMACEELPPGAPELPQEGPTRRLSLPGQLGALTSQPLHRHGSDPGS
KCNK9 block conf: confirmation of human KCNK9 potassium channel inhibitors; inhibition, % at 10 µM; shares compounds with KCNK9 block; HEK293 KCNK9 cells, FluxOR thallium flux fluorescence; 43% of 4,900 active;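 active = thallium signal inhibited by more than 5 SD of the compound-free buffer control wells, on both duplicate plates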;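 note: 0% = assay buffer control wells without compound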
Kir21 sel: tests whether KCNK9 modulators also affect mouse Kir2.1; shares compounds with KCNK9 block; Kir2.1 cells, FluxOR thallium flux fluorescence; inhibition, % at 10 µM; 4% of 4,900 active; AID 492993;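 active = thallium signal drop more than 5 SD beyond the mean of the no-compound control wells, seen in both duplicate plates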;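 note: signal is fluorescence rise after thallium addition divided by baseline fluorescence; plate controls were assay buffer only for no effect and full block by chlorpromazine control for full effect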
KCNK9 uninduced: second counter-screen for KCNK9 modulators: effect in non-induced cells | shares compounds with KCNK9 block | non-induced KCNK9-HEK293, FluxOR thallium flux | inhibition, % at 10 µM | 40% of 4,900 active;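 active = thallium signal drop beyond 5 SD of the untreated control mean, on both duplicate plates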;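 note: plate controls were buffer only IC0 wells for no effect and SID17386958 at its maximal inhibitory level for full effect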
* marks the source's active call; other numbers are inactive results; i = inactive; · = not tested or not shown. Most compounds without a hit are left out; they make up all but 3.1% or so of the library.

SMILES	KCNQ1 block	KCNQ1 act	KCNK9 block	KCNK3 inh	hERG protect	KCNK9 block conf	Kir21 sel	KCNK9 uninduced
N#CC1=C(N)Oc2cc(N)ccc2C1c1cccnc1 (centres undefined)	i	i	i	i	-5	·	·	·
COc1cc(NC(=O)COc2ccc(Cl)cc2)ccc1NC(=O)C(C)C	i	i	i	i	2	·	·	·
CCN(CC)c1ccc2nc3c4ccccc4c(=O)cc-3oc2c1	i	i	i	·	-2	·	·	·
C=CCn1c(=O)c2ccccc2n2c(=S)[nH]nc12	i	i	i	i	-6	·	·	·
COc1ccc(S(=O)(=O)n2ccc(C(C)Oc3ccc(-c4ccccc4)c(F)c3)n2)cc1 (centres undefined)	i	i	-11*	i	-9	61%*	i	40%*
CCCn1c(=O)c(C(=O)Nc2ncccc2C)c(O)c2ccccc21	i	i	i	i	-6	·	·	·
C=C1CC2C(=O)N(Cc3ccccc3)C(C(=O)OCC)(C(=O)OCC)C1N2C(=O)OC(C)(C)C (centres undefined)	i	i	-12*	i	-9	47%*	i	37%*
O=C(Nc1sc2c(c1C(=O)NCc1ccco1)CCCC2)c1ccc2c(c1)OCO2	i	i	-10*	i	-4	42%*	i	i
CCN(Cc1ccccc1)C(=O)CN1C(=O)COc2ccc(S(=O)(=O)N3CCCCCC3)cc21	i	i	i	i	-15	·	·	·
CC(C)CN1CCCC(N2CCN(c3cccc(Cl)c3)CC2)C1 (centres undefined)	i	i	i	i	-1	·	·	·
C[C@H](NC(=O)[C@@H]1Cc2ccccc2CN1C(=O)OC(C)(C)C)C(=O)NCc1ccco1	i	i	i	i	-11	·	·	·
COc1ccc(N2CCN(C(=O)c3ccccc3)CC2)c([N+](=O)[O-])c1	i	i	i	i	-2	·	·	·
O=C(NC1CCN(S(=O)(=O)c2ccccc2F)CC1)c1cccnc1	i	i	i	i	-9	·	·	·
COc1ccc(C)cc1Nc1n[n+](-c2ccccc2)c(-c2c(Cl)cccc2Cl)s1	11*	i	-15*	·	-32	64%*	33%*	36%*
CC(=O)C1=C(O)C(=O)N(c2ccc(Br)cc2)C1c1ccccc1[N+](=O)[O-] (centres undefined)	i	i	i	i	-7	·	·	·
CC(Cc1cccs1)NC(=O)Nc1ccc(Cl)cc1 (centres undefined)	i	i	i	i	-4	·	·	·
COc1ccc(-c2nc(NC(=O)c3c(C)noc3C)sc2C)cc1	·	·	·	i	·	·	·	·
CC(C)(C)c1ccc(CN2N=C(/C=C/c3ccccc3)CCC2=O)cc1	i	i	i	i	-10	i	i	i
C(=N\N1CCN(Cc2cccc3ccccc23)CC1)/c1ccco1	i	i	i	i	-12	i	i	i
O=C(CSCc1ccc(Br)cc1)NCCc1ccccc1	i	i	i	i	-9	i	i	i
COc1ccc(C(=O)Nc2ccccc2C(=O)N/N=C/c2cccc3ccccc23)cc1	i	i	-8.5*	i	-14	61%*	i	37%*
CCOC(=O)COc1ccccc1C1Nc2ccccc2C(=O)N1c1cccc(Cl)c1 (centres undefined)	i	i	-14*	-11*	-1	62%*	i	34%*
Cn1c(=O)c2c(nc(CN3CCN(c4ccccc4F)CC3)n2CCCc2ccccc2)n(C)c1=O	i	i	i	i	-7	i	i	i
Nc1c(-c2ccccc2)c(CSc2nc3ccccc3[nH]2)nn1-c1cccc(Cl)c1	i	i	-13*	i	-6	71%*	i	38%*
O=C(O)COC(=O)Cc1ccccc1Nc1c(Cl)cccc1Cl	i	i	i	i	-5	·	·	·
SMILES	KCNQ1 block	KCNQ1 act	KCNK9 block	KCNK3 inh	hERG protect	KCNK9 block conf	Kir21 sel	KCNK9 uninduced
Nc1c(C(=O)CSc2nc(-c3ccccc3)cs2)c(=O)[nH]c(=O)n1C1CC1	·	·	·	i	·	·	·	·
CCOC(=O)C1=C(C)NC2=C(C(=O)c3ccccc32)C1c1ccc(O)cc1 (centres undefined)	i	i	i	i	-2	·	·	·
COc1ccc2nc3n(c(=O)c2c1)-c1ccc(Cl)cc1C(=O)NC3Cc1ccc(O)cc1 (centres undefined)	·	·	·	i	·	·	·	·
CC(NCC(=O)NC(=O)NC1CCCC1)c1ccc(Cl)cc1Cl (centres undefined)	i	i	i	i	-13	i	i	i
CN(Cc1c(C(=O)N/N=C/c2cccc(Cl)c2)nnn1-c1nonc1N)c1ccccc1	i	i	i	i	-7	·	·	·
CCS(=O)(=O)N1CCCC(C(=O)c2ccc(OC)cc2C)C1 (centres undefined)	i	i	i	i	-13	·	·	·
CC(C)(C)c1ccc(OCCC(=O)OCC(=O)NC(=O)NC2CCCC2)cc1	i	i	-9.8*	i	-11	i	i	i
Cc1cc(C)nc(N/C(=N\S(=O)(=O)Cc2ccccc2)Nc2ccccc2Br)n1	i	i	-9.4*	i	-9	40%*	i	i
O=C(NCc1ccccc1)C1=C[C@H](c2ccc3c(c2)OCO3)C[C@H](OCCCCO)O1	i	i	i	i	-9	i	i	i
OCC1OC(n2cnc3c(NCc4ccccc4O)ncnc32)C(O)C1O (centres undefined)	·	·	·	i	·	·	·	·
CCN1/C(=C/C=C/c2sc3ccccc3[n+]2CC)Sc2ccccc21	i	i	-24*	-13*	-21	i	i	i
COC(=O)c1ccc2c(=O)n(Cc3ccc(C(=O)NCCCN4CCC(C)CC4)cc3)c(=S)[nH]c2c1	i	i	i	i	-4	·	·	·
CCn1cc(SCC(=O)N2CCc3ccccc32)c2ccccc21	i	i	i	i	-7	i	40%*	i
Cc1ccccc1Nc1scc(-c2ccc(Cl)cc2)[n+]1-c1ccccc1C	i	i	-8.4*	i	-17	62%*	i	i
COC(=O)c1c(C)[nH]c(C(=O)OCC(=O)c2c(N)n(CC(C)C)c(=O)n(C)c2=O)c1C	·	·	·	i	·	·	·	·
CC(C)COc1ccc(CNC(=S)Nc2ccccc2)cc1Cl	i	i	i	i	-6	·	·	·
Cc1cc(C)nc(N/C(=N\S(=O)(=O)Cc2ccccc2)Nc2ccc(F)c(Cl)c2)n1	i	i	-13*	i	-4	i	i	i
Cc1cc(C)n(CC(=O)N2c3ccccc3Sc3ccc(C(F)(F)F)cc32)n1	i	i	i	i	-11	·	·	·
